Source: PubChem BioAssay (several laboratories)
Many of the other results were omitted from the sample, so hits are more common in it than they were.
HUVEC inhibit = human endothelial cell proliferation inhibition. HUVEC proliferation, CellTiter-Glo luminescence, 72 h; active compounds read low. viability, % at 10 µM (by protocol). 86,000 tested, 1.1% active;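 active = viability at or below 30%; inactive = viability above 30%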
HCT116 PTEN-null = growth suppressors of cells with PTEN tumor suppressor deletion. HCT116 PTEN-null viability, CellTiter-Glo, 60 h; active compounds read low. viability, % at 10 µM. 140,000 tested, 1.2% active;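 active = viability at or below a set limit, 4 SD under the median of all tested compounds, cut at about 3.7% in these data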;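 note: PTEN knockout HCT116 line with beta catenin targeted HCT116 as companion control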
Pyk2 oligo antag = blocks oligomerization of human Pyk2 in cells. Q14289. Q293 cells, Pyk2 FERM NanoBiT luminescence; active compounds read low. z-score (the deposit names both 25 µM and 10 µM). 99,000 tested, 0.83% active. AID 1347419;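 active = Z-score of -3 or lower, scaled per plate to the spread of control and sample wells; inactive = z-score above -3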;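 note: negative z-score means lost luminescence so less FERM oligomerization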
Target sequence (Q14289 whole entry, looked up): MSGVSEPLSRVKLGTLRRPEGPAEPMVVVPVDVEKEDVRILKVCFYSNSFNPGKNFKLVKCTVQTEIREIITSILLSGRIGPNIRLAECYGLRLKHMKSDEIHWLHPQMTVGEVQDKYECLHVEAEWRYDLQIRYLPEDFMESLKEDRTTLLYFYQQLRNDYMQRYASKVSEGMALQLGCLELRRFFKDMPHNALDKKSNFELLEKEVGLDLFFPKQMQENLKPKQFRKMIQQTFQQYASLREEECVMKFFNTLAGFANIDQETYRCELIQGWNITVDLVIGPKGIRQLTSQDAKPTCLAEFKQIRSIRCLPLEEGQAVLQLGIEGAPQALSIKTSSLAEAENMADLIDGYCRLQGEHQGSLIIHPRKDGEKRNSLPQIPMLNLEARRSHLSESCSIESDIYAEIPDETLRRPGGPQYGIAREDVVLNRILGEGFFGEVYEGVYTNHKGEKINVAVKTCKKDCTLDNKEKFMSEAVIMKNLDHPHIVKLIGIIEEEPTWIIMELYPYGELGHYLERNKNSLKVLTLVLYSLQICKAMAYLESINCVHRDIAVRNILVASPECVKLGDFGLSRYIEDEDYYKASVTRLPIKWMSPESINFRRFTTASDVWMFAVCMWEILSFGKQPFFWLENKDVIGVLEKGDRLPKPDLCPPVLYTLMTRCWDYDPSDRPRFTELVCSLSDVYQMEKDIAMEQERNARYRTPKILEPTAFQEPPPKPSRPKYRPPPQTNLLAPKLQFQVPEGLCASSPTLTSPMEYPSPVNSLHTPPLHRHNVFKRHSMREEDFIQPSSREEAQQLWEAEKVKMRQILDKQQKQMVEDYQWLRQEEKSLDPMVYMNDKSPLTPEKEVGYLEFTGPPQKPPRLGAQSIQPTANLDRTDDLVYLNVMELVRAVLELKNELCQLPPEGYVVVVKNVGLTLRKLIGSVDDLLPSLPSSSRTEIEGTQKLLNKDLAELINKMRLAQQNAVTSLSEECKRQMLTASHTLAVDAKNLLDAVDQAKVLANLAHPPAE
H69AR growth 86K = blocks growth of human H69AR lung tumor cells | viability, % at 10 µM | H69AR lung tumor viability, ATP luminescence, 72 h; active compounds read low | 85,000 tested, 6% active | AID 598;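 active = viability at or below 40%; inactive = viability above 40%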;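 note: multidrug resistant small cell line overexpressing MRP-1 efflux transporter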
HCT116 bCat-KO = beta-catenin-lacking colon tumor cell growth suppression | 140,000 tested, 1.5% active | viability, % at 10 µM | HCT116 beta-catenin knockout viability, CellTiter-Glo, 60 h; active compounds read low;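 active = viability at or under a set limit, the compound median less 4 SD, cut at about 6% in these data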
Lung fibro prol = blocks proliferation of human lung fibroblasts. viability, % at 10 µM. LL 47 human lung fibroblast viability, ATP luminescence; active compounds read low. 85,000 tested, 1.1% active. AID 719;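 active = viability at or below 50% in the single dose screen; inactive = viability above 50%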;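 note: compound exposure lasted 72 h before the ATP readout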
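Signal: luminescent ATP detection, CellTiter-Glo; assay system: LL 47 human lung fibroblasts; input: 1,150 cells/well; incubation: overnight cell rest, 72 h compound treatment at 37 °C; measure: % viability versus median cells-only luminescence; medium: IMEM growth medium with 15% fetal bovine serum; dosing: compound addition at 0.1% DMSO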
Of the large screens only hits and unclear results are named; the others gave an inactive call.

Cc1ccn2c(Nc3ccccc3C)c(-c3ccncc3)nc2c1	none (no result: HUVEC inhibit, H69AR growth 86K, Lung fibro prol)
CCOC(=O)c1c2ccc(OCC(=O)N/N=C/c3ccccc3C(F)(F)F)cc2n2ccccc12	HCT116 PTEN-null 1.9, HCT116 bCat-KO 1.5 (no result: HUVEC inhibit, Pyk2 oligo antag, H69AR growth 86K, Lung fibro prol)
Cc1nn(-c2ccc(F)cc2)c(C)c1NS(=O)(=O)c1ccc(Cl)cc1	HUVEC inhibit 30
c1ccc2c(c1)C(=Nn1cnnc1)c1ccccc1-2	none
CN1C(=O)COc2ccc(C(=O)c3oc4ccccc4c3-c3cnc4c(c3)COc3ccccc3-4)cc21	none (no result: Pyk2 oligo antag)
Cc1ccc(C2(CCNS(=O)(=O)c3ccc(C)cc3)CCOC(C(C)C)C2)cc1 (configuration not stated)	none (no result: HUVEC inhibit, Pyk2 oligo antag, H69AR growth 86K, Lung fibro prol)
COc1ccc(-c2csc3ncnc(NCCN4CCOCC4)c23)cc1	H69AR growth 86K 21.0
Cc1ccc(OCC(=O)N/N=C/c2cccn2C)cc1	none
N#Cc1ccccc1OCC(=O)Nc1c(C(=O)C2CC2)oc2ccccc12	H69AR growth 86K 7.6
COc1ccccc1NC(=O)Nc1ccc(Br)cn1	none
CC(C)(C)Nc1nc(NC(C)(C)C)nc(-n2ccnc2)n1	H69AR growth 86K 31
O=C(Nc1ccccn1)c1c(O)c2cccc3c2n(c1=O)CCC3	H69AR growth 86K 35
O=c1ccc(Cc2ccccn2)n[nH]1	none
CCN1N=C(c2cc(Cl)sc2Cl)CSC1=O	none
FC(F)(F)c1nnc2c(Sc3ccccc3)nc3ccc(Cl)cc3n12	HCT116 bCat-KO 3.6 (no result: HUVEC inhibit, H69AR growth 86K, Lung fibro prol)
O=C(CCc1nc(-c2ccccc2)no1)NCc1cccnc1	none
CN(C)c1nc(-c2ccccc2)c2cnn(Cc3ccccc3)c2n1	H69AR growth 86K 19.4
CCOC(=O)c1[nH]c(C)c(C(=O)NC)c1C	none (no result: Pyk2 oligo antag)
O=C(COC(=O)c1ccc2[nH]c3c(c2c1)CCCC3)Nc1ccccc1	none (no result: HUVEC inhibit, Pyk2 oligo antag, H69AR growth 86K, Lung fibro prol)
CC(C)COc1cccc(C(=O)Nc2ccc(S(=O)(=O)N3CCOCC3)cc2)c1	H69AR growth 86K 22
O=C1/C(=N/n2cnnc2)c2ccccc2N1Cc1ccccc1	H69AR growth 86K 17.3 (no result: Pyk2 oligo antag)
CCOC(=O)c1ccc(NC(=O)CCc2nc(-c3ccccc3)no2)cc1	none
CCC(CC)=C(C#N)C(=O)NC1CCCCC1	none (no result: HUVEC inhibit, Pyk2 oligo antag, H69AR growth 86K, Lung fibro prol)
CCOC(=O)CSc1cccc2cccnc12	HCT116 PTEN-null 2.7, H69AR growth 86K 0.3, HCT116 bCat-KO 6.0, Lung fibro prol 45.9
Cc1ccc(Cn2nnc3c(=O)n(CC(=O)c4ccccc4)cnc32)cc1	none (no result: Pyk2 oligo antag)
CCc1cccc(NC(=O)CSCc2cc(=O)[nH][nH]2)c1	none
CCOc1ccc(-c2nnn(CC(=O)Nc3cc(OC)ccc3OC)n2)cc1OCC	none
O=C(Nc1ccc2nc(-c3cccs3)[nH]c2c1)c1cccs1	H69AR growth 86K 39.1
Cc1c(/C=N/n2cnnc2)c2ccccc2n1CCOc1ccccc1	H69AR growth 86K 32 (no result: Lung fibro prol)
CCSc1nnc(NC(=O)C(NC(=O)c2ccc(Cl)cc2)C(C)C)s1 (configuration not stated)	none (no result: HUVEC inhibit, H69AR growth 86K, Lung fibro prol)
CCOc1ccc(-c2nnn(CC(=O)Nc3cc(OC)cc(OC)c3)n2)cc1OCC	H69AR growth 86K 10
FC(F)(F)c1cc(-c2ccco2)nc(NCCc2ccccc2)n1	H69AR growth 86K 24.0
COc1cc2c3c(c1)-c1c(sn(-c4cc(OC)ccc4OC)c1=S)C(C)(C)N3C(=O)C2=O	HCT116 PTEN-null 1.2, H69AR growth 86K 3.9, HCT116 bCat-KO 2.4
O=C(Cn1cnc2ccccc21)N/N=C/c1ccccn1	none (no result: HUVEC inhibit, H69AR growth 86K, Lung fibro prol)
O=c1[nH]c(N2CCN(c3ccccc3)CC2)nc2c1CCCC2	H69AR growth 86K 21
CCOC(=O)c1[nH]c(C)c(C(=O)OCC)c1C	none (no result: Pyk2 oligo antag)
COc1ccc(C(C(=O)NC2CCCC2)N(Cc2ccc(C)cc2)C(=O)c2ccn[nH]2)cc1OC (configuration not stated)	none (no result: HUVEC inhibit, H69AR growth 86K, Lung fibro prol)
CCCn1nnc(NC(=O)c2cccc(OCC)c2)n1	none
O=c1c2ccccc2sn1-c1ccc(S(=O)(=O)N2CCCCC2)cc1	Lung fibro prol 37 (no result: HCT116 PTEN-null, HCT116 bCat-KO)
COc1cc(S(=O)(=O)N2CCN=C2c2ccccc2)ccc1F	H69AR growth 86K 23
